Rows were chosen to be rich in hits. Some 5.8% of all compounds tested hit in one or more screens of this group.
GASC1 inh: inhibitors of GASC-1 (KDM4C) histone demethylase, primary screen, biochemical, single concentration HTS | GST-KDM4C 2-372, H3K9me3 peptide, LANCE TR-FRET | inhibition, % at 12.5 µM | 96,000 compounds, 0.15% hits;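 active means mean replicate inhibition above about 25%, with at least 55% of replicates also reaching it, limit read from the data, passing the limit was not always enough; inconclusive means only one of those two conditions met; inactive means neither condition met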
Target sequence (Q9H3R0 2-372 limits assumed): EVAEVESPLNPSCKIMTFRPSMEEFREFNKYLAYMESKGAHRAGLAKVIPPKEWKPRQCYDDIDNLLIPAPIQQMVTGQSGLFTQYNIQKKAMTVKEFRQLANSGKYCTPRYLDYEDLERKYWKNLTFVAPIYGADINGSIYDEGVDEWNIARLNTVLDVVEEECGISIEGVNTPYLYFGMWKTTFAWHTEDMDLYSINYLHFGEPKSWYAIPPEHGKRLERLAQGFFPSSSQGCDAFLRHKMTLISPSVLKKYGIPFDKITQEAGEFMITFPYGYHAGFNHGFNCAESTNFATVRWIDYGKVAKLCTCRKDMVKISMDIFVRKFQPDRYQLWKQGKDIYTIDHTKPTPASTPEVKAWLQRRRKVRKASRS
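System: N-terminal GST-fused human GASC-1 (KDM4C) fragment, residues 2-372 / Amount: 10 nM GST-KDM4C in enzyme reaction / Also added: H3K9me3 peptide with Fe(II)/2OG / Times: 30 min demethylation and 1 h detection at room temperature / Signal: LANCE TR-FRET / Read-out basis: Fall in 671/618 emission ratio as inhibition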
T cruzi growth-1: T. cruzi intracellular proliferation inhibitors, primary screen, cell-based, beta-gal Tulahuen parasites, NIH3T3 host, luminescence. T. cruzi beta-gal in NIH3T3, GalScreen luminescence, 90 h. inhibition, % at 8.34 µM. 77,000 compounds, 5.9% hits. AID 624255, 2012;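 active means mean inhibition above about 93%, with at least 55% of replicates each passing it, limit read from the data, passing the limit was not always enough; inconclusive means only one of those two conditions holds; inactive means neither condition holds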
IDH1 mut inh: inhibitors of IDH1 R132H reductase, primary screen, biochemical, plate reader, single point; inhibition, % at 10 µM; Isocitrate dehydrogenase [NADP] cytoplasmic (Homo sapiens), O75874; AID 624101, 2012; diaphorase/resazurin fluorescence, 60 min; 70,000 compounds, 0.18% hits; in the data active means inhibition above about 34%; inconclusive means no clear call, values can overlap the other calls; inactive means below about 11%
Pf Dd2 inh: P. falciparum Dd2 growth inhibitors, primary screen, SYBR Green fluorescence, single dose replicates | 72 h; hits give low values | activity change, % at 10 µM | 94,000 compounds, 2.3% hits | AID 1159554, 2015; in the data active means activity change below about -80%; inconclusive means no clear call, values can overlap the other calls
T cruzi growth-2: T. cruzi intracellular proliferation inhibitors, confirmation, cell-based, NIH3T3 host, beta-gal parasite, luminescence, cherry-pick; inhibition, % at 8.35 µM; T. cruzi beta-gal in NIH3T3, GalScreen luminescence, 90 h; shares compounds with T cruzi growth-1; 5,600 compounds, 72% hits;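 active means mean replicate inhibition above about 95% and at least 55% of replicates individually reaching it, limit read from the data; inconclusive means only one of the two criteria is met; inactive means neither criterion is met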
T cruzi growth-3: inhibitors of intracellular T. cruzi replication, confirmation, NIH3T3 host cells, beta-gal parasites, cherry-pick, set 2; shares compounds with T cruzi growth-1; T. cruzi beta-gal in NIH3T3, GalScreen luminescence, 90 h; inhibition, % at 2.09 µM; 5,600 compounds, 21% hits; AID 651740, 2012;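 active means mean inhibition above about 95%, with at least 55% of replicates also reaching it, limit read from the data; inconclusive means meets just one of the two conditions; inactive means meets neither condition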
NIH3T3 tox: cytotoxicity in mouse NIH/3T3 fibroblasts, confirmation, cytotoxicity control for T. cruzi proliferation inhibitor project, cell-based, cherry-pick, single point; NIH/3T3 viability, CellTiter-Glo ATP luminescence, 90 h; AID 651742, 2012; shares compounds with T cruzi growth-1; cytotoxicity (signal decrease), % at 8.35 µM; 5,600 compounds, 14% hits;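 active means mean signal decrease across replicates above about 35% based on untreated-well scatter, with enough replicates individually passing, limit read from the data; inconclusive means no rule stated though some were filed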
3T3 cytotox 2: NIH/3T3 fibroblast cytotoxicity, confirmation, cytotoxicity control, cell-based, cherry-pick, single point, set 2; NIH/3T3 viability, CellTiter-Glo ATP luminescence, 90 h; 5,600 compounds, 56% hits; inhibition, % at 24.9 µM; shares compounds with T cruzi growth-1;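 active means mean loss of cell viability signal at or above a set limit, and enough replicates individually reaching it; inconclusive means meets only the mean limit or only the replicate share; inactive means meets neither condition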
Numbers stand for hits; . = inactive; ? = inconclusive; / = not tested or not shown.

SMILES	GASC1 inh	T cruzi growth-1	IDH1 mut inh	Pf Dd2 inh	T cruzi growth-2	T cruzi growth-3	NIH3T3 tox	3T3 cytotox 2
Cc1ccc(-c2nc3ccccc3s2)cc1NC(=O)COc1ccc(Cl)cc1	/	/	.	/	/	/	/	/
C[C@H]1CN([C@@H](C)CO)S(=O)(=O)c2ccc(C3=CCCC3)cc2O[C@H]1CN(C)Cc1ccncc1	.	105.0	.	.	102.2	.	.	31.3
Cc1ccccc1-c1ccc([C@H]2[C@H]3CN(C(=O)Nc4cccc(F)c4)CCCCN3[C@H]2CO)cc1	.	.	/	.	/	/	/	/
COc1ccc(C#Cc2ccc([C@H]3[C@H]4CN(S(=O)(=O)c5ccccc5)CCCCN4[C@H]3CO)cc2)cc1	.	106.9	/	.	110.7	99.1	.	51.9
CNC[C@H]1OCCCC[C@H](C)Oc2ccc(NC(=O)c3ccccc3)cc2C(=O)N([C@H](C)CO)C[C@H]1C	.	.	.	.	/	/	/	/
OC[C@@H]1[C@H](c2ccc(C#Cc3ccccc3)cc2)[C@@H]2CN(CC3CCOCC3)CCCCN12	.	104.4	/	.	106.0	.	.	103.2
O=C(C[C@@H]1CC[C@@H]2[C@H](COC[C@H](O)CN2S(=O)(=O)c2cccc(Cl)c2)O1)Nc1ccc(-c2ccccc2)cc1	.	110.3	/	.	.	111.3	36.4	75.4
CC(C)NC(=O)N1CCCCN2[C@H](C1)[C@H](c1ccc(C#Cc3ccccc3)cc1)[C@@H]2CO	.	.	/	.	/	/	/	/
CCCC#Cc1ccc([C@@H]2[C@H]3CN(S(=O)(=O)Cc4ccccc4)CCCCN3[C@H]2CO)cc1	.	.	/	.	/	/	/	/
C[C@H]1CN([C@@H](C)CO)C(=O)c2cccc(NC(=O)c3ccc(-c4nccs4)cc3)c2O[C@@H]1CN(C)Cc1ccc(C(F)(F)F)cc1	.	109.3	.	.	.	.	.	83.7
CC(C)C#Cc1ccc2c(c1)O[C@H](CN(C)C(=O)C1CCC1)[C@@H](C)CN([C@H](C)CO)S2(=O)=O	.	112.8	.	.	98.3	.	.	28.2
COc1ccccc1-c1cn(CC[C@H]2CC[C@H](NC(=O)C3CC3)[C@@H](CO)O2)nn1	.	/	.	.	/	/	/	/
C[C@@H]1CN([C@H](C)CO)C(=O)c2cc(NC(=O)Nc3cccc4ccccc34)ccc2O[C@H]1CN(C)Cc1ccc(Cl)c(Cl)c1	.	101.5	.	.	102.1	95.6	42.7	29.2
Cc1ccc([N+](=O)[O-])cc1N(CC(=O)Nc1cccc(Br)c1)S(C)(=O)=O	/	/	.	/	/	/	/	/
C[C@@H]1CN([C@@H](C)CO)C(=O)c2cc(NC(=O)Cc3ccccc3)ccc2O[C@H]1CN(C)Cc1ccc(Oc2ccccc2)cc1	.	.	/	.	/	/	/	/
CC(C)CC#Cc1ccc2c(c1)O[C@@H](CN(C)S(=O)(=O)c1cccc(F)c1)[C@@H](C)CN([C@H](C)CO)S2(=O)=O	.	120	.	.	.	100	.	57
C[C@H](CO)N1C[C@H](C)[C@@H](CN(C)Cc2ccccc2)OCCCC[C@H](C)Oc2ccc(NC(=O)c3ccncc3)cc2C1=O	.	.	/	.	/	/	/	/
O=C(Nc1ccccc1)N1C[C@@H]2[C@H](c3ccccc31)[C@H](CO)N2CC1CCCC1	.	.	/	.	/	/	/	/
C[C@H]1CN([C@@H](C)CO)C(=O)Cc2cc(N(C)C)ccc2O[C@@H]1CN(C)Cc1ccc2c(c1)OCO2	.	107	.	.	101	.	.	.
COc1ccc(S(=O)(=O)N(C)C[C@@H]2Oc3cc(C#CC4CCCC4)ccc3S(=O)(=O)N([C@H](C)CO)C[C@H]2C)cc1	.	.	.	.	/	/	/	/
Cc1ccc(S(=O)(=O)N(C)C[C@H]2OCCCC[C@@H](C)Oc3ccc(NS(=O)(=O)c4ccccc4)cc3C(=O)N([C@@H](C)CO)C[C@H]2C)cc1	.	?	/	.	109	.	.	.
C[C@@H]1CCCCO[C@H](CN(C)S(=O)(=O)c2ccc(F)cc2)[C@@H](C)CN([C@H](C)CO)C(=O)c2cc(NC(=O)Nc3ccc(F)cc3)ccc2O1	.	.	.	.	/	/	/	/
C[C@H]1CN([C@@H](C)CO)S(=O)(=O)c2ccc(C#CC3CC3)cc2O[C@@H]1CN(C)Cc1cccc(F)c1	.	/	.	.	/	/	/	/
Cc1noc(C)c1S(=O)(=O)N(C)C[C@H]1OCCCC[C@@H](C)Oc2ccc(NC(=O)Nc3ccc4c(c3)OCO4)cc2C(=O)N([C@@H](C)CO)C[C@H]1C	.	108	.	.	105	.	.	.
CC(C)CC#Cc1ccc2c(c1)O[C@@H](CN(C)Cc1ccncc1)[C@@H](C)CN([C@H](C)CO)S2(=O)=O	.	129.8	.	.	100.2	.	.	104.5
C[C@@H]1CN([C@@H](C)CO)C(=O)c2cc(NC(=O)Cc3ccccc3)ccc2O[C@@H](C)CCCCO[C@H]1CN(C)C(=O)Nc1ccccc1	.	/	.	.	/	/	/	/
C[C@@H]1CN([C@H](C)CO)C(=O)c2cc(-c3cccnc3)cnc2O[C@@H]1CN(C)Cc1ccc(Oc2ccccc2)cc1	.	.	.	.	/	/	/	/
Cc1cccc(-c2ccc([C@@H]3[C@H]4CN(S(=O)(=O)c5cccc(C)c5)CCCCN4[C@H]3CO)cc2)c1	.	110	/	.	104	115	.	56

Source: PubChem BioAssay (Broad Institute)
